Data as given in ChEMBL document CHEMBL1127689, “Novel 4-(aryloxy)tetrahydropyridine analogs of MPTP as monoamine oxidase A and B substrates” (J Med Chem, 1994).

B1: Amine oxidase [flavin-containing] B (Bos taurus) (protein)
chain: MSSKCDVVVVGGGISGMAAAKLLHDSGLNVIVLEARDRVGGRTYTLRNQKVKYVDLGGSYVGPTQNHILRLSKELGLETYKVNEVERLIHHTKGKSYPFRGSFPSVWNPITYLDHNNLWRTMDDMGREIPSDAPWKAPLAEQWDLMTMKELLDKICWTESSKQLAILFVNLCVTAEIHEVSALWFLWYVKQCGGTTRIFSTSNGGQERKFVGGSGQVSERIMDLLGDRVKLERPVIHIDQTGENVLVETLNHELYEAKYVISAVPPVLGMKIHFNPPLPMMRNQLITRVPLGSVIKSIVYYKEPFWRNMDYCGSMIIEGEEAPVAYALDDTKPDGSYPAIIGFILAHKARKLARLTKEERLKKLCDLYAKVLGSQEALHPVHYEEKNWCEEQYSGGCYTSYFPPGIMTQYGRVLRQPVGRIYFAGTETATHWSGYMEGAVEAGERAAREILHAMGKIPEDEIWLPEPESVDVPAKPITTTFLQRHLPSVPGLLKLIGLTTIFSATALGFLAHKRGLLVRI
B2: Amine oxidase [flavin-containing] A (Homo sapiens) (protein)
chain: MENQEKASIAGHMFDVVVIGGGISGLSAAKLLTEYGVSVLVLEARDRVGGRTYTIRNEHVDYVDVGGAYVGPTQNRILRLSKELGIETYKVNVSERLVQYVKGKTYPFRGAFPPVWNPIAYLDYNNLWRTIDNMGKEIPTDAPWEAQHADKWDKMTMKELIDKICWTKTARRFAYLFVNINVTSEPHEVSALWFLWYVKQCGGTTRIFSVTNGGQERKFVGGSGQVSERIMDLLGDQVKLNHPVTHVDQSSDNIIIETLNHEHYECKYVINAIPPTLTAKIHFRPELPAERNQLIQRLPMGAVIKCMMYYKEAFWKKKDYCGCMIIEDEDAPISITLDDTKPDGSLPAIMGFILARKADRLAKLHKEIRKKKICELYAKVLGSQEALHPVHYEEKNWCEEQYSGGCYTAYFPPGIMTQYGRVIRQPVGRIFFAGTETATKWSGYMEGAVEAGERAAREVLNGLGKVTEKDIWVQEPESKDVPAVEITHTFWERNLPSVSGLLKIIGFSTSVTALGFVLYKYKLLPRS

Key:
[1] = substrate: CN1CC=C(Oc2ccc(Cl)cc2Cl)CC1; test: (§1) Oxidation by bovine mono-amine oxidase B MAO-B; parameters: species or system Bos taurus
Summary of the method: (§2)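 Bovine liver mitochondrial MAO-B, partially purified, at 0.087 μM. Four substrate concentrations were used, from 500–62.5 μM solutions in 100 mM sodium phosphate, pH 7.4. Each was equilibrated 1 min at 37 °C before enzyme was added. Amino enone formation was read at 324 nm every 3 s for 2 min, in duplicate. Km and TN came from Lineweaver-Burk double-reciprocal plots of initial rates.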

[2] = substrate: CN1CC=C(Oc2cccc3ccccc23)CC1; test: as §1; parameters: species or system Bos taurus; summary of the method: as §2
[3] = substrate: CN1CC=C(Oc2ccccc2)CC1; test: as §1; parameters: species or system Bos taurus; summary of the method: as §2
[4] = substrate: CN1CC=C(Oc2ccc3ccccc3c2)CC1; test: as §1; parameters: species or system Bos taurus; summary of the method: as §2
[5] = substrate: CN1CC=C(Cc2ccc3ccccc3c2)CC1; test: as §1; parameters: species or system Bos taurus; summary of the method: as §2
[6] = substrate: CN1CC=C(Oc2ccc(-c3ccccc3)cc2)CC1; test: as §1; parameters: species or system Bos taurus; summary of the method: as §2
[7] = substrate: CN1CC=C(Oc2ccc(C(C)(C)C)cc2)CC1; test: as §1; parameters: species or system Bos taurus; summary of the method: as §2
[8] = substrate: CCCCc1ccc(OC2=CCN(C)CC2)cc1; test: as §1; parameters: species or system Bos taurus; summary of the method: as §2
[9] = substrate: CN1CC=C(Oc2ccc(Cl)cc2Cl)CC1; test: (§3) Oxidation by human mono-amine oxidase MAO-A
Summary of the method: (§4)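 MAO-A preparation was diluted 1:4 in 20 mM phosphate, pH 7.4, with 20% w/v glycerol and used at 0.17 μM. Four substrate concentrations were used, from 500–62.5 μM solutions in 100 mM sodium phosphate, pH 7.4, after 1 min at 37 °C. Initial rates were taken from the 324 nm amino enone absorbance, read every 3 s for 2 min, in duplicate. Km and TN came from double-reciprocal plots.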

[10] = substrate: CN1CC=C(Oc2cccc3ccccc23)CC1; test: as §3; summary of the method: as §4
[11] = substrate: CN1CC=C(Oc2ccccc2)CC1; test: as §3; summary of the method: as §4
[12] = substrate: CN1CC=C(Oc2ccc3ccccc3c2)CC1; test: as §3; summary of the method: as §4
[13] = substrate: CN1CC=C(Oc2ccc(-c3ccccc3)cc2)CC1; test: as §3; summary of the method: as §4
[14] = substrate: CN1CC=C(Oc2cc3ccccc3c3ccccc23)CC1; test: as §3; summary of the method: as §4
[15] = substrate: CN1CC=C(Cc2cc3ccccc3c3ccccc23)CC1; test: as §3; summary of the method: as §4
[16] = substrate: CN1CC=C(Oc2ccc(C(C)(C)C)cc2)CC1; test: as §3; summary of the method: as §4
[17] = substrate: CCCCc1ccc(OC2=CCN(C)CC2)cc1; test: as §3; summary of the method: as §4

Row | Protein | Km [1] [µM] | Km [2] [µM] | Km [3] [µM] | Km [4] [µM] | Km [5] [µM] | Km [6] [µM] | Km [7] [µM] | Km [8] [µM] | Km [9] [µM] | Km [10] [µM] | Km [11] [µM] | Km [12] [µM] | Km [13] [µM] | Km [14] [µM] | Km [15] [µM] | Km [16] [µM] | Km [17] [µM]
1 | B1 | 167 | 143 | 58 | 274 | 892 | 284 | 56 | 84 | – | – | – | – | – | – | – | – | –
2 | B2 | – | – | – | – | – | – | – | – | 29 | 144 | 55 | 77 | 101 | 278 | 480 | 130 | 51
